Reference: ChEMBL document CHEMBL3272033, “Physicochemical and pharmacological studies of some 8-substituted decahydroisoquinolines” (J Med Chem, 1976)

Legend:
[1] = Dissociation constant, pKa of the compound in 0.01 M potassium hydrogen phthalate; assay type: physicochemical
Outline: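 pKa by potentiometric titration with 0.01 M potassium hydrogen phthalate in a thermostated vessel, stirred, under nitrogen bubbling, using glass and calomel electrodes. pKa is the mean pH at half-neutralization from four titrations. Endpoints were taken from parallel tangents on either side of the inflection.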

Homo sapiens [2] = species: Homo sapiens; experiment: Drug absorption in buccal cavity in human at pH 9.3 after 5 mins by UV spectrometry; assay type: ADME, organism-based; settings: in vivo, other, pH 9.3, 5 min
Outline: (§1)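 3 mg compound in 25 ml buffer (0.1 M phosphate pH 5.50 or 7.50; tetraborate pH 9.30) swished in the mouth for 5 min, expelled, and combined with a 10 ml water rinse. Made up to 50 ml; aliquot basified to pH 10 and ether-extracted, then back-extracted into 0.1 N HCl. UV absorbance read at λmax against Beer's law plots; the unrecovered fraction is taken as % absorbed. One to three subjects.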

Homo sapiens [3] = species: Homo sapiens; experiment: Drug absorption in buccal cavity in human at pH 5.50 after 5 mins by UV spectrometry; assay type: ADME, organism-based; settings: in vivo, other, pH 5.5, 5 min; outline: as §1
Homo sapiens [4] = species: Homo sapiens; experiment: Drug absorption in buccal cavity in human at pH 7.50 after 5 mins by UV spectrometry; assay type: ADME, organism-based; settings: in vivo, other, pH 7.5, 5 min; outline: as §1
Mus musculus [5] = experiment: Antiarrhythmic activity in ip dosed Swiss-Webster albino mouse assessed as prevention of chloroform-induced ventricular fibrillation; assay type: functional, Heart
Mus musculus [6] = experiment: Toxicity in ip dosed Swiss-Webster albino mouse; assay type: organism-based; settings: in vivo
[7] = Therapeutic index, ratio of LD50 for toxicity to ED50 for antiarrhythmic activity in ip dosed Swiss-Webster albino mouse; assay type: organism-based, Heart; settings: in vivo, read-out: Ratio LD50/ED50
Heart [8] = experiment: Antiarrhythmic activity in Hartley guinea pig atria assessed as change in maximum driving rate at 66.1 uM/l after 5 mins; assay type: functional, Cavia porcellus
Outline: (§2)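 Spontaneously beating isolated atria held under initial tension; bath fluid changed every 10 min; stabilised about 1 h. Maximum driving rate found with 1-ms square pulses at 50% above threshold voltage, 10 s every 30 s; the frequency just before failure of following is the MDR. Control is the mean of two determinations. Spontaneous rate recorded by tachograph. Values are % change from control at peak response, generally 5–30 min.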

Heart [9] = experiment: Antiarrhythmic activity in Hartley guinea pig atria assessed as change in spontaneous rate at 66.1 uM/l after 5 mins; assay type: functional, Cavia porcellus; outline: as §2
Heart [10] = experiment: Antiarrhythmic activity in Hartley guinea pig atria assessed as change in maximum driving rate at 61.6 uM/l after 5 mins; assay type: functional, Cavia porcellus; outline: as §2
Heart [11] = experiment: Antiarrhythmic activity in Hartley guinea pig atria assessed as change in maximum driving rate at 30.8 uM/l after 5 mins; assay type: functional, Cavia porcellus; outline: as §2
Heart [12] = experiment: Antiarrhythmic activity in Hartley guinea pig atria assessed as change in maximum driving rate at 15.4 uM/l after 5 mins; assay type: functional, Cavia porcellus; outline: as §2
Heart [13] = experiment: Antiarrhythmic activity in Hartley guinea pig atria assessed as change in spontaneous rate at 61.6 uM/l after 5 mins; assay type: functional, Cavia porcellus; outline: as §2
Heart [14] = experiment: Antiarrhythmic activity in Hartley guinea pig atria assessed as change in spontaneous rate at 30.8 uM/l after 5 mins; assay type: functional, Cavia porcellus; outline: as §2
Heart [15] = experiment: Antiarrhythmic activity in Hartley guinea pig atria assessed as change in spontaneous rate at 15.4 uM/l after 5 mins; assay type: functional, Cavia porcellus; outline: as §2
Heart [16] = experiment: Antiarrhythmic activity in Hartley guinea pig atria assessed as reversible decrease in maximum driving rate compound treated for 5 mins measured up to 2 hrs post washout; assay type: functional, tissue-based; settings: Cavia porcellus
Outline: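 After compound exposure the bath was washed out. Two MDR determinations were made every 15 min for up to 2 h to follow reversibility and recovery toward control. Bath fluid was changed every 10 min.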

Heart [17] = experiment: Antiarrhythmic activity in Hartley guinea pig atria assessed as change in maximum driving rate at 60.2 uM/l after 5 mins; assay type: functional, Cavia porcellus; outline: as §2
Heart [18] = experiment: Antiarrhythmic activity in Hartley guinea pig atria assessed as change in spontaneous rate at 60.2 uM/l after 5 mins; assay type: functional, Cavia porcellus; outline: as §2
Heart [19] = experiment: Antiarrhythmic activity in Hartley guinea pig atria assessed as change in maximum driving rate at 65.0 uM/l after 5 mins; assay type: functional, Cavia porcellus; outline: as §2
Heart [20] = experiment: Antiarrhythmic activity in Hartley guinea pig atria assessed as change in maximum driving rate at 32.5 uM/l after 5 mins; assay type: functional, Cavia porcellus; outline: as §2
Heart [21] = experiment: Antiarrhythmic activity in Hartley guinea pig atria assessed as change in spontaneous rate at 65.0 uM/l after 5 mins; assay type: functional, Cavia porcellus; outline: as §2
Heart [22] = experiment: Antiarrhythmic activity in Hartley guinea pig atria assessed as change in spontaneous rate at 32.5 uM/l after 5 mins; assay type: functional, Cavia porcellus; outline: as §2
Homo sapiens [23] = experiment: Toxicity in human assessed as numbness at 5 x 10' -5 M administered topically to buccal cavity measured up to 15 to 20 mins; assay type: organism-based; settings: in vivo, topical_or_ocular, 50 µM
Heart [24] = experiment: Antiarrhythmic activity in Hartley guinea pig atria assessed as change in maximum driving rate at 65.2 uM/l after 5 mins; assay type: functional, Cavia porcellus; outline: as §2
Heart [25] = experiment: Antiarrhythmic activity in Hartley guinea pig atria assessed as change in spontaneous rate at 65.2 uM/l after 5 mins; assay type: functional, Cavia porcellus; outline: as §2

| Compound | pKa [1] | Drug absorption (Homo sapiens [2]) | Drug absorption (Homo sapiens [3]) | Drug absorption (Homo sapiens [4]) | ED50 (Mus musculus [5]) | LD50 (Mus musculus [6]) | selectivity ratio [7] | Activity (Heart [8]) | Activity (Heart [9]) | further results |
| --- | --- | --- | --- | --- | --- | --- | --- | --- | --- | --- |
| CN1CC[C@H]2CCC[C@@H](NS(=O)(=O)c3ccccc3)[C@H]2C1 (mixture of isomers) | 9.17 | 30.4% | 14.9% | 17.7% | 282 µmol/kg | 1460 | 5.2 |  |  |  |
| COc1ccccc1C(=O)N[C@@H]1CCC[C@@H]2CCN(C)C[C@H]21 (mixture of isomers) | 8.81 | 41.2% | 5.2% | 12.8% | 175 µmol/kg | 761 | 4.3 | -19.8% | -25% |  |
| C=C[C@H]1CN2CC[C@H]1C[C@@H]2[C@@H](O)c1ccnc2ccc(OC)cc12 [QUINIDINE] |  |  |  |  | 160 µmol/kg |  |  |  |  | Activity (Heart [10]): -36.3%; Activity (Heart [11]): -22.8%; Activity (Heart [12]): -13.3%; Activity (Heart [13]): -36.1%; Activity (Heart [14]): -28.6%; Activity (Heart [15]): -18.8%; Activity (Heart [16]): Dose-dependent effect |
| COc1ccc(C(=O)N[C@@H]2CCC[C@@H]3CCN(C)C[C@H]32)cc1OC (mixture of isomers) | 8.89 | 27.1% | 16.8% | 18.9% | 164 µmol/kg | 1600 | 9.8 |  |  | Activity (Heart [17]): -13.8%; Activity (Heart [18]): -20.2% |
| C=C[C@H]1C[N@@]2CC[C@H]1C[C@@H]2[C@@H](O)c1ccnc2ccc(OC)cc12 [QUINIDINE] |  |  |  |  |  | 533 uM/L |  |  |  |  |
| CN1CC[C@H]2CCC[C@@H](OC(=O)c3ccc(Cl)cc3)[C@H]2C1 (mixture of isomers) | 8.9 | 86.5% | 13.7% | 43.7% | 257 µmol/kg | 1200 | 4.7 |  |  | Activity (Heart [19]): -53.3%; Activity (Heart [20]): -32.2%; Activity (Heart [21]): -52.3%; Activity (Heart [22]): -48.6%; Activity (Homo sapiens [23]): Toxic; Activity (Heart [16]): Dose-dependent effect |
| COc1ccc(C(=O)N[C@@H]2CCC[C@@H]3CCN(C)C[C@H]32)cc1 (mixture of isomers) |  | 34.3% | 7.4% | 9% | 195 µmol/kg | 1490 | 7.6 | -19.8% | -21.5% |  |
| CN1CC[C@H]2CCC[C@@H](NC(=O)c3ccc(Cl)cc3)[C@H]2C1 (mixture of isomers) |  | 43.2% | 6.7% | 9.3% | 209 µmol/kg | 909 | 4.4 |  |  | Activity (Heart [24]): -28.5%; Activity (Heart [25]): -13.1% |
| COc1ccccc1C(=O)N[C@@H]1CCC[C@@H]2CCN(C)C[C@@H]21 (mixture of isomers) | 9.11 | 35.1% | 1.2% | 5.3% | 116 µmol/kg | 847 | 7.3 | -23.2% | -25.5% |  |
